# TCR CD3 inh: inhibitors of human TCR-CD3 interaction, primary screen, biochemical, fluorescence, TAMRA-labeled TCR probe | inhibition, % at 9.4 µM | 360,000 compounds, 0.37% hits | T-cell receptor (TCR) | AID 651800, 2012; in the data active = inhibition above about 19%;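 also: recombinant mutant TCR 2C K166C tagged with TAMRA read by polarization; 0% = receptor in buffer alone and 100% = receptor with positive control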
# HTRA1 inhibitor: HTRA1 serine protease inhibitors, primary screen, biochemical, fluorescence polarization, HTS | recombinant HTRA1, FP-rhodamine activity-based probe | inhibition, % at 5.96 µM | Q92743 | AID 504803, 2011 | 340,000 compounds, 0.5% hits; in the data active = inhibition above about 36%;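 also: 0% = enzyme with DMSO and 100% = wells lacking enzyme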
# Target sequence (Q92743 whole entry, looked up): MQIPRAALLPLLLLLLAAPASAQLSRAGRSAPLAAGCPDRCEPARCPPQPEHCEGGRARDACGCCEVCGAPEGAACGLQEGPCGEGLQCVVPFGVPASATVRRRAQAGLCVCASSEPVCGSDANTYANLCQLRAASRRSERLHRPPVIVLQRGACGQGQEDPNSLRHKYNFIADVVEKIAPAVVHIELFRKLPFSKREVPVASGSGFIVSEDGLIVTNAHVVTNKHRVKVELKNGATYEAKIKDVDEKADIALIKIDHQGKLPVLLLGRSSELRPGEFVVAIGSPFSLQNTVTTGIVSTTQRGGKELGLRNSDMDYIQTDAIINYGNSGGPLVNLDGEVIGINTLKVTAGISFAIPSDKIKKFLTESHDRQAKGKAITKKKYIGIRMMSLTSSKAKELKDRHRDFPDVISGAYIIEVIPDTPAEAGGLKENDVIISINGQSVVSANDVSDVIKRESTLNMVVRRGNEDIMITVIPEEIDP
# TDP2 absorb: human TDP2 enzyme inhibitors, primary screen, biochemical, epi absorbance, recombinant enzyme; 370,000 compounds, 0.34% hits; AID 720702, 2013; inhibition, % at 12.8 µM; Tyrosyl-DNA phosphodiesterase 2 (Homo sapiens), O95551; T5PNP hydrolysis, p-nitrophenol absorbance 415 nm;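 active = inhibition above the mean of all tested compounds plus 3 SD, set per campaign, cut at about 25% in these data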;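 also: 0% = DMSO with enzyme and 100% = buffer with substrate but no TDP2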
#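 Material: recombinant human TDP2; quantity: TDP2 enzyme at 120 nM final; medium: Tris-HCl pH 7.5 with MgCl2; compound: single concentration, 12.8 µM nominal, with 1% DMSO; incubation: 2 h enzyme incubation at 37 °C; signal: epi absorbance; measure: percent inhibition; benchmarks: high control without enzyme, low control DMSO plus TDP2; repeats: singlicate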
# SIAE primary: human SIAE inhibitors, primary screen, biochemical, fluorescence polarization, FP-Rh probe, 1536-well HTS. inhibition, % at 9.66 µM. 370,000 compounds, 0.69% hits. SIAE FP-Rh probe binding. Sialate O-acetylesterase (Homo sapiens), Q9HAT2;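 active = inhibition above a cutoff: mean of compounds within the control limits plus 3 SD of those, cut at about 17% in these data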;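 also: 0% = plate median of compound wells and 100% = probe without SIAE protein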
# LEDGF integ inh: blockers of LEDGF/p75-dependent integrase strand transfer – biochemical, TR-FRET, high throughput, primary screen; HIV-1 integrase (with human LEDGF/p75); TR-FRET IN-LEDGF/p75 DNA integration, Eu/Cy5; inhibition, % at 3.7 µM; 370,000 compounds, 0.64% hits; AID 743269, 2014;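 active = inhibition above the screen-wide mean plus 3 SD, cut at about 13% in these data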;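 also: signal is the Cy5 over europium emission ratio at 671 and 618 nm; 0% = plate median of compound wells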
# ABHD4 inh: ABHD4 inhibitors, primary screen, biochemical, fluorescence polarization, mouse; purified mABHD4, FP-Rh probe fluorescence polarization; inhibition, % at 8.92 µM; 370,000 compounds, 0.54% hits;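 active = inhibition exceeding the mean over every tested compound plus 3 SD, cut at about 30% in these data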;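 also: 0% = plate median of compound wells and 100% = S159A mutant with DMSO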
#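 Assay system: Wild-type mouse ABHD4 protein | Medium: HEPES pH 7.0 buffer, 150 mM NaCl, 0.01% Pluronic F-127 | Incubation: Enzyme–compound pre-incubation 45 min, then probe 60 min, both 25 °C | Technique: Fluorescence polarization with parallel and perpendicular emission, 525/598 nm | Evaluation: % inhibition of FP-Rh probe binding versus controls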
# TDP2 confirm: human TDP2 enzyme inhibitors, retest, confirmation, biochemical, epi absorbance, recombinant enzyme; shares compounds with TDP2 absorb; absorbance read-out; inhibition, % at 12.8 µM; 1,100 compounds, 22% hits; AID 743263, 2014; in the data active = inhibition above about 25%;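 also: 0% = vehicle with enzyme and 100% = no enzyme buffer only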
# Active calls of the source: *; . = not tested or not shown; ! = not active in a repeat. The list is not random: actives were taken first. Their share in the collection is about 2.2%.
SMILES,TCR CD3 inh,HTRA1 inhibitor,TDP2 absorb,SIAE primary,LEDGF integ inh,ABHD4 inh,TDP2 confirm
COC(=O)C1=C(C)N(C)C(=NCc2cc(OC)c(OC)c(OC)c2)NC1c1cccc(F)c1 (configuration not stated),2,.,10,8,2,2,.
O=c1c(-c2ccc(O)cc2)coc2cc(O)ccc12,-3,-4,4,3,1,13,.
COc1ccc(OC)c(C2C3CN(C(C)C)CC=C3C(C#N)=C(N)C2(C#N)C#N)c1 (configuration not stated),4,-7,6,-4,1,8,.
O=C(CSc1nnc(-c2cnccn2)n1-c1ccccc1)c1ccc(F)cc1,.,.,0,-4,2,11,.
CC(=O)NC1C(=O)N(CCN2CCOCC2)c2ccc(F)cc21 (configuration not stated),3,2,32*,-2,9,20,31*
COc1ccccc1CN1CCN(Cc2ccco2)CC1,-3,8,28*,6,5,12,5
Nc1cc2nn(-c3ccccc3)nc2cc1Cl,4,20,70*,16,48*,29,47*
Cc1cccc(NC(=O)c2cccc(C(=O)Nc3cccc(C)c3)n2)c1,5,3,10,-6,0,-5,.
CN(C)C(CNC(=O)c1cnc(Cl)c(Cl)c1)c1ccccc1 (configuration not stated),-3,13,-3,-1,-1,4,.
Cc1ccc(C(=O)N2CCCC(N3CCN(c4ccccc4C)CC3)C2)c(=O)[nH]1 (configuration not stated),5,0,-11,4,-2,7,.
Nc1ccc(C#Cc2ccc3c(=O)c4ccccc4oc3c2)cc1,-3,-7,27*,3,9,2,-3
CCC[C@H]1[C@@H](OC(=O)NC2CCC2)CC[C@@]23CCCN2C(=O)CCC[C@@H]13,.,.,-2,-9,-1,-1,.
COc1ccc(NC(=O)CN2CCCC2c2cccs2)cc1S(=O)(=O)N1CCCCC1 (configuration not stated),6,-20,-16,-22,2,-20,.
COc1ccc(C(=O)NCC(O)CN2CCOCC2)cc1[N+](=O)[O-] (configuration not stated),5,2,25*,-2,0,-3,-2
CN(CCCC(=O)Nc1ccc(OC(F)F)cc1)S(=O)(=O)c1ccc(F)cc1,-3,0,28*,10,-2,-2,6
Cc1cc(C)n2nc(SCc3ncc(-c4ccccc4)o3)nc2n1,1,-4,-7,-3,0,0,.
Cc1cc(O)c(C=Nc2ccc(N3CCOCC3)cc2)c(C)c1Cl,-7,8,37*,4,13,11,4
CC(C)(C)c1ccc(O)c(/C=N\O)c1,3,4,-6,13,2,2,.
COC(=O)c1ccc(-c2ccc(C(c3c(C)[nH][nH]c3=O)c3c(C)[nH][nH]c3=O)o2)cc1,0,12,26*,9,10,13,25*
COc1ccccc1Nc1nnc(C)c(=O)[nH]1,-10,-1,-5,-8,1,-10,.
CCCOc1cc(N(CC)CC)ccc1/C=C(/C#N)c1nc2ccc(C)cc2[nH]1,-9,12,1,0,0,9,.
C[C@@H]1O[C@@H](OC[C@H]2O[C@@H](Oc3cc(O)c4c(=O)cc(-c5ccc(O)c(O)c5)oc4c3)[C@H](O)[C@@H](O)[C@@H]2O)[C@H](O)[C@H](O)[C@H]1O,.,20,.,.,.,.,.
COc1cc2c(cc1OC)-c1cc3ccc4c(c3c[n+]1CC2)OCO4,2,6,26*,8,5,12,9
CC(=O)c1ccc(NC(=O)N2CCc3ccccc3C2)cc1,0,1,27*,-4,-1,-10,6
C[C@H](NC(=O)c1ncn2c1c(=O)[nH]c1ccc(Br)cc12)c1ccccc1,1,-8,-6,-8,3,-7,.
